Reference: paper PMC6044135 (Indian Journal of Pharmacology, 2018)

What was measured:
[1] = cited from earlier work
[2] = may be caused by the ligand (picolinate); cited from earlier work
[3] = Pharmacokinetics of serum Cr after oral gavage; format: in vivo, Sprague-Dawley rat; details: for serum concentration of Cr: at 1.5 h
In short: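 SD rats (180 ± 10 g, male and female, 10/group) received 20 μg Cr/kg bw either by gavage after a 12 h fast or via the caudal vein. Blood was drawn retro-orbitally into heparinized tubes at 0–72 h, over 21 time points. Serum (10,000 g, 10 min, 4°C) was wet-digested, 0.1 mL in nitric/perchloric acid (1:4, v/v), and Cr read by simultaneous ICP-OES. Compartment model chosen by AIC and F-test.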

[4] = Bioavailability analysis; format: in vivo, Sprague-Dawley rat; details: for absolute bioavailability (FAB): AUCig × 100%/AUCiv; for relative bioavailability (FRB): oral, AUC chromium malate × 100%/AUC chromium picolinate
In short: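 AUCs came from compartment-model fits of serum Cr–time data in SD rats of each sex. Dosing was 20 μg Cr/kg bw by oral gavage or caudal-vein injection. Relative bioavailability = AUC of test compound ×100%/AUC of chromium picolinate, both oral. Absolute bioavailability = AUC intragastric ×100%/AUC IV.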

[5] = Tissue distribution of Cr; format: in vivo, Sprague-Dawley rat; details: oral gavage; for level of Cr in brain / level of Cr in heart / level of Cr in kidney / level of Cr in liver / level of Cr in lung / level of Cr in spleen: at 12 h
In short: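 Male and female SD rats were dosed by oral gavage and killed under anhydrous diethyl ether anaesthesia at 0.25–48 h postdose. Heart, liver, spleen, lung, kidneys and brain were collected, wet-digested as for serum, and Cr measured by simultaneous ICP-OES. Results given per g tissue.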

[6] = Faeces distribution of Cr; format: in vivo, Sprague-Dawley rat; details: oral gavage, 20 μg Cr/kg bw; for feces concentration of Cr: at 5 h
[7] = tested on: diabetic mice; details: cited from earlier work
[8] = cited from earlier work; remark: listed apart in the source
[9] = cited from earlier work; remark: listed apart in the source
[10] = tested on: rats with type 2 diabetes; details: cited from earlier work
[11] = cited from earlier work; remark: listed apart in the source
[12] = intraperitoneal administration, ref 32 (Kirman et al.); cited from earlier work

Compound: O=C([O-])c1cccnc1.O=C([O-])c1cccnc1.O=C([O-])c1cccnc1.[Cr+3] [chromium nicotinate]
- solubility [1]: poor solubility

Compound: O=C([O-])c1ccccn1.O=C([O-])c1ccccn1.O=C([O-])c1ccccn1.[Cr+3] [Chromium picolinate, chromium picolinate]
- genotoxicity, cytotoxicity, and tumorigenesis [2]: had shown the genotoxicity, cytotoxicity, and tumorigenesis

Compound: O=C(O)CC(O)C(=O)O.O=C(O)CC(O)C(=O)O.O=C(O)CC(O)C(=O)O.[Cr].[Cr] (stereo not drawn) [Chromium malate, chromium malate]
- Tmax of serum concentration of Cr ([3]; 20 μg Cr/kg bw, sex not split): 1.5 h
- serum concentration of Cr ([3]; female rats, 20 μg Cr/kg bw): 4.76 ± 0.55 µg/mL
- serum concentration of Cr ([3]; male rats, 20 μg Cr/kg bw): 4.63 ± 0.37 µg/mL
- AUC0→∞ compared with chromium picolinate ([3]; male rats, P ≤ 0.05): higher
- MRT compared with chromium picolinate group ([3]; rats of the same sex, P < 0.05): significantly higher
- absolute bioavailability (FAB) ([4]; female rats): 113.28% ± 1.72%
- relative bioavailability (FRB) ([4]; female rats): 105.28% ± 1.62%
- absolute bioavailability (FAB) ([4]; male rats): 111.80% ± 1.81%
- relative bioavailability (FRB) ([4]; male rats): 115.73% ± 2.03%
- level of Cr in brain ([5]; female rats): 0.6 µg/g
- level of Cr in heart ([5]; female rats): 0.50 µg/g
- level of Cr in kidney ([5]; female rats): 0.78 µg/g
- level of Cr in liver ([5]; female rats): 0.60 µg/g
- level of Cr in lung ([5]; female rats): 0.49 µg/g
- level of Cr in spleen ([5]; female rats): 0.40 µg/g
- tissue distribution of Cr in comparison with control (male and female) groups ([5]; male and female rats): no notable change
- level of Cr in brain ([5]; male rats): 0.67 µg/g
- level of Cr in heart ([5]; male rats): 0.52 µg/g
- level of Cr in kidney ([5]; male rats): 0.84 µg/g
- level of Cr in liver ([5]; male rats): 0.61 µg/g
- level of Cr in lung ([5]; male rats): 0.52 µg/g
- level of Cr in spleen ([5]; male rats): 0.40 µg/g
- feces concentration of Cr ([6]; female rats): 0.47 ± 0.04 µg/g
- feces concentration of Cr ([6]; male rats): 0.50 ± 0.06 µg/g
- feces concentration of Cr in comparison with chromium picolinate group ([6]; same gender rats): no notable change
- blood glucose level [7]: could improve blood glucose level
- oxidative DNA damage [8]: no oxidative DNA damage
- toxicity in the acute toxicity study and subacute toxicity study [9]: nontoxic
- FBG level and insulin resistance [10]: could improve FBG level and insulin resistance
- 90-day repeated dose oral toxicity and reproductive toxicity [11]: no remarkable influence

Compound: [Cl][Cr]([Cl])[Cl] [chromium trichloride]
- order of chromium level in mouse organs [12]: liver > kidney > pancreas > spleen > testes > lungs > heart > brain
